Data taken from ChEMBL document CHEMBL5724801, “EUbOPEN Chemogenomics Library - Multiplex” (2024).
Where “and” joins values, the source holds several entries; their conditions need not be identical. Identical values can stand only once.

Tested on: Fibroblast
Test: Multiplex assay against human fibroblast
Assay type: toxicity, cell-based
Method in brief: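 Per cents of healthy-nucleus cells form the tubulin, mitochondrial-mass and membrane-permeability phenotype values. Live cells were stained at seeding with Hoechst33342, BioTracker Green Microtubule Cytoskeleton Dye, MitoTracker Red and Annexin V Alexa Fluor 680. After compound addition they were imaged on a CQ1 microscope at 37°C and 5% CO2, and CellPathfinder machine-learning gating split them into Hoechst high-intensity objects or normal cells, normal cells into healthy, pyknosed or fragmented nuclei, and pyknosed cells into mitotic or apoptotic.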

[1] = 12 h, 1 µM, compound concentration 1 uM
[2] = 12 h, 10 µM, compound concentration 10 uM
[3] = 24 h, 1 µM, compound concentration 1 uM
[4] = 24 h, 10 µM, compound concentration 10 uM
[5] = 48 h, 1 µM, compound concentration 1 uM
[6] = 48 h, 10 µM, compound concentration 10 uM

SMILES: O=C(O)CCC/C=C\CC1C(O)CC(O)C1/C=C/C(O)COc1cccc(Cl)c1 (stereo unspecified) [CLOPROSTENOL]
- Population Apoptotic (%) [1]: 41% and 20%
- Population Fragmented Nuclei (%) [1]: 15% and 22%
- Population Healthy Nuclei (%) [1]: 68% and 52%
- Population Hoechst High Intensity Objects (%) [1]: 0% and 2%
- Population Membrane Permeable-Phenotype (%) [1]: 0% and 8%
- Population Mitochondria Different-Phenotype (%) [1]: 2%
- Population Mitotic Cells (%) [1]: 58% and 80%
- Population Normal (%) [1]: 100% and 97%
- Population Pyknosed Nuclei (%) [1]: 15% and 25%
- Population Tubulin-Different-Phenotype (%) [1]: 22% and 52%
- Total Cell Count [1]: 153 and 141
- Population Apoptotic (%) [2]: 38% and 23%
- Population Fragmented Nuclei (%) [2]: 23%
- Population Healthy Nuclei (%) [2]: 58% and 43%
- Population Hoechst High Intensity Objects (%) [2]: 12% and 4%
- Population Membrane Permeable-Phenotype (%) [2]: 0% and 11%
- Population Mitochondria Different-Phenotype (%) [2]: 4% and 9%
- Population Mitotic Cells (%) [2]: 61% and 76%
- Population Normal (%) [2]: 87% and 95%
- Population Pyknosed Nuclei (%) [2]: 18% and 34%
- Population Tubulin-Different-Phenotype (%) [2]: 31% and 53%
- Total Cell Count [2]: 212 and 105
- Population Apoptotic (%) [3]: 41% and 18%
- Population Fragmented Nuclei (%) [3]: 19% and 27%
- Population Healthy Nuclei (%) [3]: 62% and 49%
- Population Hoechst High Intensity Objects (%) [3]: 0% and 3%
- Population Membrane Permeable-Phenotype (%) [3]: 1% and 7%
- Population Mitochondria Different-Phenotype (%) [3]: 3% and 5%
- Population Mitotic Cells (%) [3]: 58% and 81%
- Population Normal (%) [3]: 99% and 96%
- Population Pyknosed Nuclei (%) [3]: 18% and 23%
- Population Tubulin-Different-Phenotype (%) [3]: 26% and 53%
- Total Cell Count [3]: 161 and 144
- Population Apoptotic (%) [4]: 41% and 59%
- Population Fragmented Nuclei (%) [4]: 24% and 28%
- Population Healthy Nuclei (%) [4]: 57% and 50%
- Population Hoechst High Intensity Objects (%) [4]: 12% and 3%
- Population Membrane Permeable-Phenotype (%) [4]: 2% and 7%
- Population Mitochondria Different-Phenotype (%) [4]: 3%
- Population Mitotic Cells (%) [4]: 58% and 40%
- Population Normal (%) [4]: 87% and 96%
- Population Pyknosed Nuclei (%) [4]: 18% and 21%
- Population Tubulin-Different-Phenotype (%) [4]: 24% and 57%
- Total Cell Count [4]: 218 and 107
- Population Apoptotic (%) [5]: 65% and 36%
- Population Fragmented Nuclei (%) [5]: 21% and 37%
- Population Healthy Nuclei (%) [5]: 59% and 43%
- Population Hoechst High Intensity Objects (%) [5]: 2% and 3%
- Population Membrane Permeable-Phenotype (%) [5]: 2% and 12%
- Population Mitochondria Different-Phenotype (%) [5]: 2% and 10%
- Population Mitotic Cells (%) [5]: 34% and 64%
- Population Normal (%) [5]: 97% and 96%
- Population Pyknosed Nuclei (%) [5]: 19% and 18%
- Population Tubulin-Different-Phenotype (%) [5]: 25% and 63%
- Total Cell Count [5]: 156 and 137
- Population Apoptotic (%) [6]: 46% and 55%
- Population Fragmented Nuclei (%) [6]: 25% and 41%
- Population Healthy Nuclei (%) [6]: 57% and 49%
- Population Hoechst High Intensity Objects (%) [6]: 13% and 8%
- Population Membrane Permeable-Phenotype (%) [6]: 0% and 4%
- Population Mitochondria Different-Phenotype (%) [6]: 2% and 4%
- Population Mitotic Cells (%) [6]: 53% and 44%
- Population Normal (%) [6]: 86% and 91%
- Population Pyknosed Nuclei (%) [6]: 16% and 9%
- Population Tubulin-Different-Phenotype (%) [6]: 30% and 61%
- Total Cell Count [6]: 205 and 108

SMILES: CN(C)C(=O)Cn1cc(-c2ccc(-c3cncc4ccccc34)cc2)cn1
- Population Apoptotic (%) [1]: 47% and 32%
- Population Healthy Nuclei (%) [1]: 72% and 46%
- Population Hoechst High Intensity Objects (%) [1]: 0% and 5%
- Population Membrane Permeable-Phenotype (%) [1]: 0% and 5%
- Population Mitochondria Different-Phenotype (%) [1]: 5% and 2%
- Population Mitotic Cells (%) [1]: 52% and 67%
- Population Normal (%) [1]: 100% and 94%
- Population Pyknosed Nuclei (%) [1]: 16% and 20%
- Population Tubulin-Different-Phenotype (%) [1]: 31% and 54%
- Total Cell Count [1]: 139 and 161
- Population Apoptotic (%) [2]: 33%
- Population Healthy Nuclei (%) [2]: 69% and 42%
- Population Hoechst High Intensity Objects (%) [2]: 4% and 9%
- Population Mitochondria Different-Phenotype (%) [2]: 12% and 5%
- Population Mitotic Cells (%) [2]: 66%
- Population Normal (%) [2]: 95% and 90%
- Population Pyknosed Nuclei (%) [2]: 16%
- Population Tubulin-Different-Phenotype (%) [2]: 52% and 81%
- Total Cell Count [2]: 113 and 98
- Population Apoptotic (%) [3]: 47% and 48%
- Population Healthy Nuclei (%) [3]: 73% and 38%
- Population Hoechst High Intensity Objects (%) [3]: 5%
- Population Membrane Permeable-Phenotype (%) [3]: 0% and 7%
- Population Mitochondria Different-Phenotype (%) [3]: 3% and 5%
- Population Mitotic Cells (%) [3]: 52% and 51%
- Population Normal (%) [3]: 94%
- Population Pyknosed Nuclei (%) [3]: 14% and 20%
- Population Tubulin-Different-Phenotype (%) [3]: 37% and 61%
- Total Cell Count [3]: 137 and 156
- Population Apoptotic (%) [4]: 50% and 41%
- Population Fragmented Nuclei (%) [4]: 20% and 41%
- Population Healthy Nuclei (%) [4]: 62% and 43%
- Population Hoechst High Intensity Objects (%) [4]: 8% and 5%
- Population Membrane Permeable-Phenotype (%) [4]: 0% and 11%
- Population Mitochondria Different-Phenotype (%) [4]: 12% and 8%
- Population Mitotic Cells (%) [4]: 50% and 58%
- Population Normal (%) [4]: 91% and 94%
- Population Pyknosed Nuclei (%) [4]: 17% and 15%
- Population Tubulin-Different-Phenotype (%) [4]: 59% and 85%
- Total Cell Count [4]: 113 and 85
- Population Apoptotic (%) [5]: 76% and 44%
- Population Fragmented Nuclei (%) [5]: 21% and 36%
- Population Healthy Nuclei (%) [5]: 65% and 40%
- Population Hoechst High Intensity Objects (%) [5]: 6% and 7%
- Population Membrane Permeable-Phenotype (%) [5]: 3% and 5%
- Population Mitochondria Different-Phenotype (%) [5]: 8% and 7%
- Population Mitotic Cells (%) [5]: 23% and 55%
- Population Normal (%) [5]: 93% and 92%
- Population Pyknosed Nuclei (%) [5]: 12% and 22%
- Population Tubulin-Different-Phenotype (%) [5]: 57% and 77%
- Total Cell Count [5]: 144 and 141
- Population Fragmented Nuclei (%) [6]: 24% and 47%
- Population Healthy Nuclei (%) [6]: 54% and 44%
- Population Hoechst High Intensity Objects (%) [6]: 9% and 0%
- Population Membrane Permeable-Phenotype (%) [6]: 0% and 8%
- Population Mitochondria Different-Phenotype (%) [6]: 20% and 13%
- Population Normal (%) [6]: 90% and 99%
- Population Pyknosed Nuclei (%) [6]: 20% and 7%
- Population Tubulin-Different-Phenotype (%) [6]: 55% and 73%
- Total Cell Count [6]: 117 and 102
